Most compounds without a hit are left out; they make up all but 1.8% or so of the library.
MT1-MMP act inh = inhibitors of human MT1-MMP activation; P50281; HT1080 RFP-PRO-GFP cells, GFP/RFP ratio fluorescence, overnight; percent of plate control window, DMSO zero; GFP/RFP ratio change, % at 20 µM; actives 0.061% (n = 360,000); AID 651647;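 active = GFP/RFP ratio change of at least 30% with cell ATP level not reduced by more than half and red fluorescence within 50% of control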
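Compound: 20 µM single dose, 1% DMSO / System: HT1080 RFP-PRO-GFP cells / Controls: DMSO and RFP-L50D-GFP cell wells / Read-out basis: GFP/RFP fluorescence ratio / Schedule: overnight compound exposure at 37 °C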
iPSC survival up = hiPSC single-cell survival enhancement; AID 602274; actives 0.044% (n = 360,000); ATPlite luminescence; 100% = ROCK inhibitor wells, 0% = DMSO; survival enhancement, % at 20 µM; in the data active = survival enhancement above about 18%;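 also: cells exposed to compounds for 16 hours before the ATP read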
E coli Lon inh = inhibits E. coli Lon protease. inhibition, % at 7.94 µM. actives 0.42% (n = 360,000). purified E. coli Lon protease, fluorescence polarization; in the data active = inhibition above about 13%, passing the limit was not always enough
PREPL inh = inhibits the human prolyl oligopeptidase-like enzyme; Q4J6C6; recombinant PREPL, fluorescence polarization activity-based probe; inhibition, % at 5.96 µM; actives 0.68% (n = 320,000); AID 2751; in the data active = inhibition above about 43%
Target sequence (Q4J6C6 whole entry, looked up): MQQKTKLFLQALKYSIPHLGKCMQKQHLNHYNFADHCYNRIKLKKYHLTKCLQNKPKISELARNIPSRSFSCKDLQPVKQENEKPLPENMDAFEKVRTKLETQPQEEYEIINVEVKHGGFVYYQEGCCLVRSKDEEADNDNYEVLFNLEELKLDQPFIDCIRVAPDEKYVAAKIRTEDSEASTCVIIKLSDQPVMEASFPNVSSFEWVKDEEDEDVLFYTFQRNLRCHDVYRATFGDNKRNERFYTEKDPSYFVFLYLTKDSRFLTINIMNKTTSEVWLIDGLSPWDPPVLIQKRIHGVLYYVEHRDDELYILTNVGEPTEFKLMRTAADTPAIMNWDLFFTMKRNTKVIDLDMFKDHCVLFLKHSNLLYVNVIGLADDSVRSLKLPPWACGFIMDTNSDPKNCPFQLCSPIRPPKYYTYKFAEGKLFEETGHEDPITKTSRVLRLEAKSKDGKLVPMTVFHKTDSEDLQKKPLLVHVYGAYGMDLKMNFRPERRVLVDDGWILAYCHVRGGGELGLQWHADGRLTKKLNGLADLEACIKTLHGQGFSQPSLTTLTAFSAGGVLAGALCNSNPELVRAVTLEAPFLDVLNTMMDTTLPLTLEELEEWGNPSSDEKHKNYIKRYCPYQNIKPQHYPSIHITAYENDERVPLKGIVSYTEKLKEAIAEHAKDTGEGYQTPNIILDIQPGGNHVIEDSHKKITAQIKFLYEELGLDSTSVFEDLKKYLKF
SKN-1 block = C. elegans SKN-1 inhibition. C. elegans VP596 Pgst-4::GFP/RFP ratio, acrylamide-induced, 24 h. inhibition, % at 21.8 µM. actives 0.49% (n = 360,000);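 active = interference check ratio from 0.5 to 1.5 plus GFP to RFP signal ratio inhibition reaching or exceeding a fixed threshold, cut at about 30% in these data, passing the limit was not always enough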
Tb MetRS inh = blocks T. brucei methionyl-tRNA synthetase activity; inhibition, % at 11.9 µM; AID 624268; purified T. brucei MetRS, ATP depletion, Kinase-Glo luminescence; actives 0.4% (n = 360,000);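 active = inhibition above a per-plate cutoff of the control wells' mean inhibition plus 3 SD, cut at about 5.5% in these data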
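assay system = parasite MetRS enzyme | timing = 15 min preincubation, 2 h reaction, all 25 °C | evaluation = percent inhibition relative to median high and low control wells | medium = HEPES buffer containing pyrophosphatase, BSA, spermine, DTT | compound = single dose, 11.9 µM final nominal, 0.9% final DMSO | detection = Kinase-Glo luminescence, ATP depletion format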
Hits are given with their value; - = inactive; . = no result shown; + = active, no number.

SMILES | MT1-MMP act inh | iPSC survival up | E coli Lon inh | PREPL inh | SKN-1 block | Tb MetRS inh
CCc1ccc(-n2c(O)c(/C=N/N3CCCCC3c3cccnc3)c(=O)[nH]c2=O)cc1 (stereo not given) | - | - | - | - | - | -
CC(=O)N(C1=NCCCS1)c1ccc(F)cc1 | - | - | - | - | 39 | -
CN1C(=O)NC(=O)C(N=Nc2ccc(Cl)cc2)C1=O (stereo not given) | - | - | - | . | - | -
CCn1nc(-c2cccs2)nc2c(=O)n(C)c(=O)nc1-2 | - | - | - | . | - | 22
Cc1cccc(C(O)(C(=O)O)c2ccccc2)c1 (stereo not given) | - | - | - | . | - | -
CCC1(Oc2ccccc2)C(=O)NC(=O)NC1=O | - | - | - | . | - | -
CN(CC#CCN1CCCC1)C(=O)c1cccc(Cl)c1 | - | - | - | - | - | -
CN1Cc2c(c(C#N)c(N)n(C)c2=S)CC1(C)C | - | - | 40 | - | - | -
COC(=O)C1=C(c2ccc(OC)c(OC)c2)C[C@@H]2CC[C@H]1N2C(=O)NCC1CC1 | - | - | - | - | - | -
COc1cc(CN=C(C)c2c(O)n(C3CCCCC3)c(=O)[nH]c2=O)cc(OC)c1 | - | - | - | - | - | -
CCCc1nc2ccccc2c(=O)n1-c1ccccc1OC | - | - | - | - | - | -
Cc1ccc(/C=C2\C(=O)NC(=O)N(CC3CCCO3)C2=O)s1 (stereo not given) | - | - | - | - | - | -
NC(Cc1cc(O)c(O)cc1O)C(=O)O (stereo not given) | . | . | . | 67 | . | .
CC(Cc1ccccc1)N1C(=O)c2ccccc2C1=O (stereo not given) | - | - | - | - | - | -
CCN(CC)c1ccc(/C=C2\C(=O)NC(=O)N(CC3CCCO3)C2=O)cc1 (stereo not given) | - | - | - | - | 42 | -
Cc1ccc(N2C(=O)NC(=O)C3(Cc4ccccc4N4CCCC43)C2=O)cc1 (stereo not given) | - | - | - | - | 59 | -
CCCc1nc2ccccc2c(=O)n1-c1cccc(OC)c1 | - | - | - | - | - | -
O=c1[nH]c(=S)n(-c2ccccc2)c(O)c1/C=N/N1CCCCC1c1cccnc1 (stereo not given) | - | - | - | - | 41 | -
CCCCN1C(=O)NC(=O)C2(Cc3cc(C)ccc3N(C)C2)C1=O (stereo not given) | - | - | - | - | 41 | -
ClCCN(CCCl)c1ccc(C=NNc2ncccn2)cc1 | - | - | - | . | - | -
COc1ccc2[nH]cc(C3=CCNCC3)c2c1 | . | . | . | 51 | . | .
CN(N)N=Nc1nc2c([nH]1)c(=O)n(C)c(=O)n2C | - | - | - | - | - | -
CCOC(=O)CC1c2ccccc2-n2nncc2CN1CC1CCCCC1 (stereo not given) | - | - | - | . | - | -
CCOC(=O)CNC(=O)N1Cc2cc(-c3ccc(OC)cc3)ccc2-n2nncc2C1 | - | - | - | . | - | -
CC(=O)OC1C(=O)OCC23CCC4(C)OC4C2OC2CC(OC(=O)C=CC=CC(=O)OCCC1C)C3(C)C21CO1 (stereo not given) | - | - | - | . | 42 | -
SMILES | MT1-MMP act inh | iPSC survival up | E coli Lon inh | PREPL inh | SKN-1 block | Tb MetRS inh
CCCCCn1c(N)c(C(=O)NCCN2CCOCC2)c2nc3ccccc3nc21 | - | - | - | - | 34 | -
ClCCN(CCCl)c1ccc(C=Cc2ccncn2)cc1 | - | - | - | . | 54 | -
O=[N+]([O-])c1ccc(N2CCCC2)c2ccncc12 | - | - | - | - | 35 | -
CCCc1nc2ccccc2c(=O)n1-c1ccc(OC)cc1 | - | - | - | - | 37 | -
C[CH2][Hg][S]c1ccccc1C(=O)O | - | - | - | - | 38 | -
CCN1/C(=C\C=C\C2=[N+](CC)c3ccccc3C2(C)C)C(C)(C)c2ccccc21 | - | - | + | - | - | -
COc1ccc(OCC#CCN2CCNCC2)cc1 | . | - | - | - | - | -
C[C@](N)(CCP(=O)(O)O)C(=O)O | - | - | - | - | 49 | -
CC(C)COC(=O)c1ccccc1C(=O)OCC(C)C | - | - | - | - | - | -
CCC(C)C1NC(=O)C(NC(=O)C(CC(C)C)N(C)C(=O)C2CCCN2C(=O)C(C)O)C(C)OC(=O)C(Cc2ccc(OC)cc2)N(C)C(=O)C2CCCN2C(=O)C(CC(C)C)NC(=O)[C@H](C)C(=O)[C@H](C(C)C)OC(=O)CC1O (stereo not given in full) | - | - | - | . | - | -
O=C1NC(=S)NC(=O)C1=Cc1ccc2c(c1)CCN2CCCCl | - | - | - | - | 38 | -
CCOc1ccc(-n2c(-c3cccs3)nc3ccccc3c2=O)cc1 | - | - | - | - | - | -
Cc1ccccc1N1C(=O)NC(=O)/C(=C\c2ccc3c(c2)CCCN3Cc2ccccc2)C1=O | - | - | - | - | - | -
O=C1CN(O)C(c2ccccc2)=c2cc(Cl)ccc2=N1 | - | - | - | - | - | -
CCn1c(O)c(C(=O)CC2NCCc3ccccc32)c(=O)n(CC)c1=S (stereo not given) | - | - | - | - | 51 | -
CCCCCCn1c(N)c(C(=O)NCCN2CCOCC2)c2nc3ccccc3nc21 | - | - | - | - | - | -
C[C@H]1CC[C@@]2(C)[C@@H](CC[C@@H]3[C@@H]2CC[C@]2(C)[C@@H](O)CC[C@@H]32)C1 | - | - | - | - | - | -
CCN1C(=O)/C(=C/c2ccc(N(CC)CC)cc2OC)C(=O)NC1=S | - | - | - | - | 45 | -
Cc1ccccc1-c1ccc2n1Cc1cnnn1-c1ccccc1-2 | - | - | - | . | - | -
O=[N+]([O-])/C=C/c1c(Cl)cccc1Cl | - | - | - | . | - | -
O=c1[nH]c(=O)n(-c2ccccc2)c(O)c1/C=C1/C(c2ccccc2)=Nc2ccccc21 | - | - | - | - | 36 | -
CC(O)C1C=CC=CC(=O)OC2CC3OC4C5OC5(C)CCC4(COC(=O)C4OC4(C)C(O)CO1)C2(C)C31CO1 (stereo not given) | - | - | - | . | - | -
O=[N+]([O-])c1ccc(NC2CCCC2)c2ccncc12 | - | - | - | - | - | -
Cc1ccc(/C=C2\C(=O)NC(=S)N(c3ccc(F)cc3)C2=O)s1 | - | - | - | - | 36 | -
O=C(CN1CCOCC1)c1cccc2ccccc12 | - | - | - | - | 38 | -

Screening results as filed in PubChem BioAssay.
